pIC50: −log10 of the molar value. The source made the active and inactive calls. The rule behind the calls is not given here.
Key:
[1] = Antiproliferative activity against mouse HT22 cells after 72 hrs by MTT assay; assay type: cell-based; settings: HT-22, 72 h
How it was run: (§1)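 Cells were incubated 72 h with compound at 0.1-30 μM, and proliferation was measured by MTT. IC50 is the concentration giving 50% inhibition of proliferation, reported as the mean of two independent experiments.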

SH-SY5Y [2] = experiment: Antiproliferative activity against human SH-SY5Y cells after 72 hrs by MTT assay; assay type: functional, cell-based; how it was run: as §1
HaCaT [3] = experiment: Antiproliferative activity against human HaCaT cells after 72 hrs by MTT assay; assay type: cell-based; how it was run: as §1
[4] = Antioxidant activity in human fibroblasts assessed as reduction of tert-butyl hydroperoxide-induced ROS production at 10 uM treated 24 hrs before tert-butyl hydroperoxide challenge measured after 30 mins by fluorescence plate reader analysis; assay type: functional, Fibroblast; set-up: scale not given: the % may be the effect or the level left
C6 [5] = experiment: Antiproliferative activity against rat C6 cells after 72 hrs by MTT assay; assay type: functional, cell-based; settings: C6, 72 h; how it was run: as §1
Bos taurus = organism: Bos taurus; experiment: Antioxidant activity in bovine heart mitochondria assessed as reduction of antimycin A-induced ROS production at 10 uM by fluorescence plate reader analysis; assay type: functional
How it was run: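 Submitochondrial particles were given NADH as substrate, and ROS production was induced with 2 μM antimycin A. Compounds were tested at 10 μM, with 1.8 μM mucidin as negative control. ROS were detected with the fluorogenic probe DCFDA.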

Caco-2 [6] = experiment: Antiproliferative activity against human Caco-2 cells after 72 hrs by MTT assay; assay type: functional, cell-based; settings: Caco-2, 72 h; how it was run: as §1
C6 [7] = experiment: Antiproliferative activity against rat C6 cells at 10 uM after 72 hrs by MTT assay; assay type: functional
How it was run: (§2)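 Proliferation was measured by MTT after 72 h exposure to compound (range 0.1-30 μM, with the 10 μM point reported). Results are expressed as percent of control cells, as the mean of two independent experiments.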

SH-SY5Y [8] = experiment: Antiproliferative activity against human SH-SY5Y cells at 10 uM after 72 hrs by MTT assay; assay type: functional; how it was run: as §2
HaCaT [9] = experiment: Antiproliferative activity against human HaCaT cells at 10 uM after 72 hrs by MTT assay; assay type: cell-based; how it was run: as §2
[10] = Antiproliferative activity against mouse HT22 cells at 10 uM after 72 hrs by MTT assay; assay type: cell-based; settings: ht-22, 72 h; how it was run: as §2
Caco-2 [11] = experiment: Antiproliferative activity against human Caco-2 cells at 10 uM after 72 hrs by MTT assay; assay type: functional; how it was run: as §2
T67 = experiment: Antiproliferative activity against human T67 cells at 10 uM after 72 hrs by MTT assay; assay type: functional, cell-based
[12] = molecular target: T1, Heme oxygenase 1 (Bos taurus) (UniProt Q5E9F2); experiment: Activation of heme oxygenase-1 in BAEC at 10 uM after 6 hrs
T1 sequence (whole entry): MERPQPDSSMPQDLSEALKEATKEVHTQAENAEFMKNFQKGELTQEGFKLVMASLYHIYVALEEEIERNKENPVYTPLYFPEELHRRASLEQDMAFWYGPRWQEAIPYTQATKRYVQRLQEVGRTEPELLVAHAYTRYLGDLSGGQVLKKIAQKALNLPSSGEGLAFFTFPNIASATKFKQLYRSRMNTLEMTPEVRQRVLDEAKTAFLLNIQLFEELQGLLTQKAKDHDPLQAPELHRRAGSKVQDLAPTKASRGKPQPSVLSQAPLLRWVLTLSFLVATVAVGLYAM
How it was run: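 HO-1 activity measured in bovine aortic endothelial cells exposed to 10 μM compound for 6 h. Control cells received medium alone. Activity is reported as (pmol bilirubin/mg protein)/h, averaged over three independent experiments.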

[13] = Cellular uptake in human T67 cells at 10 uM after 30 mins by fluorescence microscopic analysis; assay type: ADME, cell-based; settings: t67, 0.5 h
How it was run: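 T67 glioma cells were pretreated with 10 μM fluorescent probe plus 1 mg/mL oligomycin. Images were taken by inverted fluorescence microscopy after 30 min of incubation, with or without 20 μM CCCP uncoupler to test dependence on mitochondrial potential.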

[14] = Cellular uptake in human T67 cells at 10 uM after 30 mins by fluorescence microscopic analysis in presence of mitochondrial uncoupler carbonyl cyanide m-chlorophenyl-hydrazone; assay type: ADME, cell-based; settings: t67, 0.5 h
How it was run: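 T67 glioma cells were pretreated with 10 μM of the fluorescent test compound plus 1 mg/mL oligomycin, an ATP-synthase inhibitor, with 20 μM CCCP uncoupler added. Images were taken by inverted fluorescence microscopy after 30 min of incubation.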

Row | SMILES | pIC50 [1] | pIC50 (SH-SY5Y [2]) | pIC50 (HaCaT [3]) | Activity [4] [%] | pIC50 (C6 [5]) | Activity (Bos taurus) | pIC50 (Caco-2 [6]) | Activity (C6 [7]) [%] | Activity (SH-SY5Y [8]) [%] | Activity (HaCaT [9]) [%] | Activity [10] [%] | Activity (Caco-2 [11]) [%] | Activity (T67) | Activity [12] | Drug uptake [13] | Drug uptake [14]
1 | CCOc1cc(/C=C2\CN(C(=O)CCC(=O)NCCCNCCCCNCCCN)C/C(=C\c3ccc(O)c(OCC)c3)C2=O)ccc1O | 4.74 | 4.68 | 4.80 | 38 | 4.85 | Active | 4.84 | – | – | – | – | – | – | – | – | –
2 | CCOc1cc(/C=C2\CN(C(=O)CCC(=O)NCCCNCCCN)C/C(=C\c3ccc(O)c(OCC)c3)C2=O)ccc1O | 4.72 | 4.84 | 4.81 | 45 | 4.84 | Active | 4.79 | – | – | – | – | – | – | – | – | –
3 | COc1cc(/C=C2\CN(C(=O)CCC(=O)NCCCNCCCN)C/C(=C\c3ccc(O)c(OC)c3)C2=O)ccc1O | 4.61 | 4.75 | 4.75 | 40 | 4.70 | Active | 4.78 | – | – | – | – | – | – | – | – | –
4 | COc1cc(/C=C2\CN(C(=O)CCC(=O)NCCCNCCCCNCCCN)C/C(=C\c3ccc(O)c(OC)c3)C2=O)ccc1O | 4.70 | 4.85 | 4.81 | 45 | 4.86 | Active | 4.92 | 40 | 40 | 10 | 10 | 40 | – | – | – | –
5 | COc1cc(/C=C2\CNC/C(=C\c3ccc(O)c(OC)c3)C2=O)ccc1O | 5.51 | 5.68 | 5.52 | – | 5.41 | inactive | 6.70 | – | – | – | – | – | Active | Active | – | –
6 | COc1cc(/C=C2\CN(C(=O)CCC(=O)N(CCCNCCCCNCCCN)Cc3ccc(-c4nc5ccccc5s4)cc3)C/C(=C\c3ccc(O)c(OC)c3)C2=O)ccc1O | – | – | – | – | – | – | – | – | – | – | – | – | – | – | Active | Not Active
7 | COc1cc(/C=C/C(=O)CC(=O)/C=C/c2ccc(O)c(OC)c2)ccc1O [CURCUMIN] | 4.69 | 4.89 | 4.66 | – | 4.79 | – | 4.82 | – | – | – | – | – | – | – | – | –
8 | CCCCCC[C@H]1C(=O)O[C@H](C)[C@H](NC(=O)c2cccc(NC=O)c2O)C(=O)O[C@@H](C)[C@@H]1OC(=O)CC(C)C | – | – | – | – | – | inactive | – | – | – | – | – | – | – | – | – | –

From ChEMBL document CHEMBL1255202, “Polyamine conjugation of curcumin analogues toward the discovery of mitochondria-directed neuroprotective agents” (J Med Chem, 2010)
